Assay results: ChEMBL document CHEMBL5712072, “Epigenetic targeting of Hedgehog pathway transcriptional output through BET bromodomain inhibition” (Nat Med, 2014)
Calls of active or inactive are those of the source. No cut-off for these calls is given here.

Legend:
[1] = system: Basal cell carcinoma cell (Mus musculus); assay: Antitumor activity in mouse basal cell carcinoma allografted in mouse assessed as reduction in tumor growth at 100 mg/kg/day, ip
Medulloblastoma cell [2] = assay: Induction of apoptosis in human wildtype SMO expressing medulloblastoma cells assessed as viable cells by annexin-V/PI staining based flow cytometric analysis (reference value: 74.9%); type: functional
Medulloblastoma cell [3] = assay: Induction of apoptosis in human wildtype SMO expressing medulloblastoma cells assessed as early apoptotic cells by annexin-V/PI staining based flow cytometric analysis (reference value: 0.59%); type: functional
[4] = target: Bromodomain-containing protein 4 (Mus musculus) (UniProt Q9ESU6); assay: Inhibition of BRD4 in mouse Hh-Light2 cells assessed as Gli1 mRNA level by qRT-PCR analysis
Medulloblastoma cell [5] = assay: Induction of apoptosis in mouse wildtype SMO expressing medulloblastoma cells assessed as necrotic cells by annexin-V/PI staining based flow cytometric analysis (reference value: 22%)
[6] = target: Bromodomain-containing protein 4 (Mus musculus) (UniProt Q9ESU6); assay: Inhibition of BRD4 in mouse Hh-Light2 cells assessed as inhibition in Gli1 protein level by immunoblot analysis
MEF [7] = assay: Downregulation of Gli1 protein expression in Sufu-/- MEF cells by immunoblot analysis; type: functional, cell-based; conditions: Mus musculus
How it was run: (§1)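 Sufu−/− MEFs exposed to DMSO or 1 uM of JQ1, GDC-0449, LDE225 or SANT-1; RIPA lysis 30min on ice, cleared 13000rpm 15min 4°C; SDS-PAGE immunoblot with anti-GLI1, β-tubulin as loading control.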

[8] = target: Zinc finger protein GLI2 (Homo sapiens) (UniProt P10070); assay: Inhibition of human GLI2 expressed in Hh-Light2 cells assessed as reduction in Gli1 mRNA expression level by qRT-PCR analysis; type: cell-based
How it was run: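 Hh-Light2 cells transiently transfected (Turbofect) with full-length murine HA-Gli2-FL or N-terminally truncated human Myc-GLI2-DN; drugs (1 uM JQ1, GDC-0449, LDE225 or SANT-1) added 24hr post-transfection; Gli1 mRNA by SYBR Green qRT-PCR; mean of triplicates ± SD.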

Medulloblastoma cell [9] = assay: Antiproliferative activity against in […] medulloblastoma cells expressing SmoWT-MB cells from mouse assessed as cell proliferation by EdU analysis; type: functional, cell-based
How it was run: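 SmoWT-MB cells given 0.1uM GDC-0449 or LDE225 (or JQ1 1 uM); 10uM EdU added for final 6-8hrs; EdU+ cells detected by Click-iT flow cytometry or imaging, DAPI counterstain; proliferation index = EdU+/DAPI+ cells; group means ± SD.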

Medulloblastoma cell [10] = assay: Antitumor activity in […] medulloblastoma cells expressing SmoD477G mutant […] in NSG mouse assessed as reduction in tumor growth at 100 mg/kg/day, po; type: functional, organism-based
Medulloblastoma cell [11] = assay: Antitumor activity in […] medulloblastoma expressing wildtype SMO […] in NSG mouse assessed as reduction in tumor growth at 100 mg/kg/day, po; type: functional, organism-based
How it was run: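 Flank allografts: 2x10e6 SmoWT-MB cells per flank (both flanks) in 4-6 week NSG mice; randomized after engraftment to vehicle, GDC-0449 100 mg/kg PO qd or JQ1 50 mg/kg IP qd, dosed until euthanasia required; caliper tumor measurement; group means ± S.E.M.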

Medulloblastoma cell [12] = assay: Induction of apoptosis in mouse wildtype SMO expressing medulloblastoma cells assessed as late apoptotic cells by annexin-V/PI staining based flow cytometric analysis (reference value: 2.5%)
MEF [13] = assay: Downregulation of Gli transcription in Sufu-/- MEF cells by immunoblot analysis; type: functional, cell-based; conditions: Mus musculus
How it was run: as §1

Sequence of Zinc finger protein GLI2 (Homo sapiens) (P10070 whole entry, the tested form may be a part): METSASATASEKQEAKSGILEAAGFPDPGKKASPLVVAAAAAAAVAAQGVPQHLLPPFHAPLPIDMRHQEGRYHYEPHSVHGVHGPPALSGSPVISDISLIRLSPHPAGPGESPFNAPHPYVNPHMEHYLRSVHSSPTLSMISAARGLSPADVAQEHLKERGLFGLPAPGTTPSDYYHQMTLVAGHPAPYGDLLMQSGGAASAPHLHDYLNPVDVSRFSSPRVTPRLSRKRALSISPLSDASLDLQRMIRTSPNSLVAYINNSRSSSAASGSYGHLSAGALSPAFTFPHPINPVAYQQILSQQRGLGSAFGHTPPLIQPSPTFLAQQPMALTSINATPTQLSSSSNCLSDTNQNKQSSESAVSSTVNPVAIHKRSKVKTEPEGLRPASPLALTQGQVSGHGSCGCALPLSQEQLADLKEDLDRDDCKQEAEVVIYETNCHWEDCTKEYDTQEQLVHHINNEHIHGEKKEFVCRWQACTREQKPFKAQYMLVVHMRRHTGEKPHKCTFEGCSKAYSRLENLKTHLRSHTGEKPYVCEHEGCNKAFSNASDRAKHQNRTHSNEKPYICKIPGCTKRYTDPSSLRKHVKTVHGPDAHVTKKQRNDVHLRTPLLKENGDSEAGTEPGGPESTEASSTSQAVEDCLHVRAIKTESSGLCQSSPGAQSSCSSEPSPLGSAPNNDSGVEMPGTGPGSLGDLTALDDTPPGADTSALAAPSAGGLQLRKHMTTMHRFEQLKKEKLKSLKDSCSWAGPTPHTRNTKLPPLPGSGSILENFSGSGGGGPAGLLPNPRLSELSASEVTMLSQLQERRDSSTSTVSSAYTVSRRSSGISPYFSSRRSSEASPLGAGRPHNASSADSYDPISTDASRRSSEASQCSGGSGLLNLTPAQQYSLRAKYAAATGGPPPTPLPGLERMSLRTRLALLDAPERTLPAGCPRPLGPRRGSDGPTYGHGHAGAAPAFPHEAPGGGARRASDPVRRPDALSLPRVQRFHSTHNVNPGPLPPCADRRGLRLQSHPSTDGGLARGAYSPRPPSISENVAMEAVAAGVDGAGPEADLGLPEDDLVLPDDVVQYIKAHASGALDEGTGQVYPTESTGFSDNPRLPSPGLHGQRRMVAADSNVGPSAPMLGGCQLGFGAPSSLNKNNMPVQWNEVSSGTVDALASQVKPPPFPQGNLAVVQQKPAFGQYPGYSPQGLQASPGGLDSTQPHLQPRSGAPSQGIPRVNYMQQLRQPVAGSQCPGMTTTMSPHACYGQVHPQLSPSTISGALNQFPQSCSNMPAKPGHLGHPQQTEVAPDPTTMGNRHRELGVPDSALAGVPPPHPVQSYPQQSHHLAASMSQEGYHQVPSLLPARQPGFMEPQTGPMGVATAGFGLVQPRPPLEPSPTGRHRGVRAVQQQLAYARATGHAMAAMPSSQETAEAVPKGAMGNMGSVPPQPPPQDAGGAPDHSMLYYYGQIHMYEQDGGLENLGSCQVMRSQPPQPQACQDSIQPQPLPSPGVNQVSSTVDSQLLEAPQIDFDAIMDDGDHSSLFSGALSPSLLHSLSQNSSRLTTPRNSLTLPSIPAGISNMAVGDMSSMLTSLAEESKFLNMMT

Row | Structure (SMILES) | Activity [1] | Activity (Medulloblastoma cell [2]) | Activity (Medulloblastoma cell [3]) | inhibition [4] | Activity (Medulloblastoma cell [5]) | inhibition [6] | Activity (MEF [7]) | inhibition [8] | Activity (Medulloblastoma cell [9]) | Activity (Medulloblastoma cell [10]) | Activity (Medulloblastoma cell [11]) | Activity (Medulloblastoma cell [12]) | Activity (MEF [13])
1 | CNCc1ccc(C)c(NC(=O)c2ccc(Nc3nc(-c4ccccc4)c4ccccc4n3)cc2)c1 | Active |  |  |  |  |  |  |  |  |  |  |  | 
2 | CS(=O)(=O)c1ccc(C(=O)Nc2ccc(Cl)c(-c3ccccn3)c2)c(Cl)c1 [VISMODEGIB] |  | 40.8% | 1.01% | Active | 51.2% | Active | inactive | inactive | Active | inactive | Active | 6.98% | inactive
3 | Cc1c(C(=O)Nc2ccc(N3C[C@@H](C)O[C@@H](C)C3)nc2)cccc1-c1ccc(OC(F)(F)F)cc1 [SONIDEGIB] |  | 33% | 1.09% | Active | 58.8% | Active | inactive | inactive | Active |  |  | 7.15% | inactive
